NTR1 agonist = agonists of human NTR1, primary screen, imaging, U2OS cells, beta-arrestin-GFP, high content; NTR1-U2OS beta-arrestin-GFP spot imaging, agonist mode; activation, % at 20 µM; actives 0.17% (n = 330,000);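 active means activation at or above 40% of the spot to cytoplasm intensity ratio, with at least 20 cells analyzed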;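 further: 0% = DMSO without peptide and 100% = 100 nM NTR1 peptide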
OX1R antag-1 = antagonists of human orexin 1 receptor (OX1R); Orexin/Hypocretin receptor type 1 (Homo sapiens), O43613; OX1R-expressing cells, FRET antagonist read-out; inhibition, % at 6.6 µM; actives 1.8% (n = 330,000); AID 485270, 2010; in the data active means inhibition mostly above about 38%, no sharp cut-off; inactive means mostly below about 40%;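 further: 0% = agonist challenge alone and 100% = reference antagonist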
Target sequence (O43613 whole entry, looked up): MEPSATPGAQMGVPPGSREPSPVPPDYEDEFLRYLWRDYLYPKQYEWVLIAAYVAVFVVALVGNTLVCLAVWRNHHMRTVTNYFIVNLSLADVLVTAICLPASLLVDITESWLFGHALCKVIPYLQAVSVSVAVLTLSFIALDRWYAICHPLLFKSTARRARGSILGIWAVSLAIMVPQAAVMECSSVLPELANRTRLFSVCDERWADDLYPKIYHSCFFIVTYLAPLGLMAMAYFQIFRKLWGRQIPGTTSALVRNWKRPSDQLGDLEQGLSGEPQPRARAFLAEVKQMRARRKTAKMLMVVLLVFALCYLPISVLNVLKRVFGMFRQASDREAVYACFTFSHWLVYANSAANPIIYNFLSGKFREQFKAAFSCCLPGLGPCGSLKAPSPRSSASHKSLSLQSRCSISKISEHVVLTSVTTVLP
OX1R antag-2 = OX1R (HCRTR1) antagonists, primary screen, fluorescence, CHO/OX1R cells, Fluo-8 calcium, orexin A. inhibition, % at 5 µM. actives 0.43% (n = 330,000). Fluo-8 calcium fluorescence. Orexin/Hypocretin receptor type 1 (Homo sapiens), O43613. AID 434989, 2010;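 active means inhibition above its plate's threshold, mean inhibition of all tested compounds on the plate plus 3 SD, cut at about 37% in these data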;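 further: 0% = orexin A challenge wells and 100% = SB-334867-A antagonist wells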
CHO parental Ca = ATP-evoked calcium signal inhibitors, parental CHO, primary screen, counter-screen for OX1R antagonist project, cell-based, fluorescence, Fluo-8 calcium dye | parental CHO-K1, ATP-induced calcium, Fluo-8 fluorescence | inhibition, % at 5.6 µM | actives 0.63% (n = 330,000);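 active means inhibition above that plate's mean sample inhibition plus 3 SD, cut at about 26% in these data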;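 further: 0% = ATP-challenged DMSO wells and 100% = DMSO wells without ATP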
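Measured by: calcium-sensitive Fluo-8 fluorescence / Test system: CHO parental line / Controls: ATP-challenged DMSO wells low, unchallenged DMSO wells high / Measure: % inhibition / Compound: single nominal dose of 5.6 µM per compound / Replicates: single well per compound, no replicates / Reagent: ATP as calcium-mobilizing challenge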
TAAR1 antagonist = human TAAR1 antagonists, primary screen, Fluo-8 calcium fluorescence, CHO RD-HGA16 cells; antagonist; actives 1.5% (n = 360,000); Trace amine-associated receptor 1 (Homo sapiens), Q96RJ0; inhibition, % at 3 µM; AID 624466, 2012;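 active means inhibition above a per-plate cutoff, the mean inhibition of test compounds on that plate plus 3 SD, cut at about 49% in these data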;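 further: 0% = DMSO plus EC80 beta-PEA response and 100% = DMSO alone without agonist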
Target sequence (Q96RJ0 whole entry, looked up): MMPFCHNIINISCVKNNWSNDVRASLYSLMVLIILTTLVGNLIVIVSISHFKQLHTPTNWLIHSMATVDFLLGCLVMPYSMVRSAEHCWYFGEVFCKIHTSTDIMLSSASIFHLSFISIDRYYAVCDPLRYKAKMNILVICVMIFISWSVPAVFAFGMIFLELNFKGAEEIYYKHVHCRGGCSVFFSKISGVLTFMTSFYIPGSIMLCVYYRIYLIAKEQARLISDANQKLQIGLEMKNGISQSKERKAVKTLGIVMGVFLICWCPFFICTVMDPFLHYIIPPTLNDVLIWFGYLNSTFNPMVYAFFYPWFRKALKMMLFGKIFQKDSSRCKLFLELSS
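System: CHO RD-HGA16 cells bearing hTAAR1. Reagent: EC80 β-phenethylamine stimulus. Schedule: seeding 17-24 h prior, 75-min 37 °C, 30-min RT dye loading. Signal: Fluo-8 intracellular calcium dye fluorescence, real-time kinetic reads. Read-out: % inhibition from peak post-agonist over basal fluorescence ratio. Benchmarks: vehicle wells and EC80 agonist wells. Replicates: n of 1.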
TAAR1 agonist = human TAAR1 agonists, primary screen, Fluo-8 calcium fluorescence, CHO RD-HGA16 cells; Trace amine-associated receptor 1 (Homo sapiens), Q96RJ0; AID 624467, 2012; actives 0.99% (n = 360,000); activation, % at 3 µM; vehicle wells 0%, saturating PEA agonist 100%;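 active means activation above the mean activation of all test compounds in the run plus 3 SD, cut at about 38% in these data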
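Benchmarks: low control DMSO, high control PEA (EC100); System: CHO RD-HGA16 cells carrying human TAAR1 plus Gα16; Detection: Fluo-8 fluorescence, 5 s baseline then 140 s kinetic read; Schedule: 17-24 h plating, Fluo-8 75 min 37 °C, 30 min RT; Read-out basis: % activation from peak over basal fluorescence ratio, DMSO-to-PEA scaled.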
Active calls of the source: *; / = not tested or not shown. Rows were chosen to be rich in hits. Some 4% of all compounds tested hit in one or more screens of this group.

SMILES | NTR1 agonist | OX1R antag-1 | OX1R antag-2 | CHO parental Ca | TAAR1 antagonist | TAAR1 agonist
NS(=O)(=O)c1ccc(CCNC(=O)c2ccc([N+](=O)[O-])s2)cc1 | -0.7 | 65.8* | 0.2 | 21.6 | 14.0 | 0.9
CCCN(CC(=O)Nc1ccccc1OC)C(=O)c1cccc(S(=O)(=O)Nc2ccc(OC)cc2)c1 | -0.4 | 31.7 | -5.9 | -20.7 | 0.4 | 5.6
COc1ccc(-c2cc(C(=O)Nc3cc(OC)cc(C(=O)Nc4cccc(C(F)(F)F)c4)c3)[nH]n2)cc1 | -5.5 | 19.9 | 21.9 | 32.4* | 54.7* | 9.7
NC(Cc1ccccc1)c1csc(NC(=O)Nc2ccccc2Oc2ccccc2)n1 (stereo not drawn) | / | / | / | / | 22.2 | 12.2
O=C(C[C@@H]1CC[C@@H]2[C@H](COC[C@H](O)CN2CCC(F)(F)F)O1)NCc1ccc2c(c1)OCO2 | / | / | / | / | -5.0 | 0.3
Cn1c2ccccc2c(=O)c2cc(NCCCN3CCOCC3)ccc21 | -2.7 | 58.6* | -20.7 | -27.9 | -15.3 | 5.9
C=C(C)COc1ccc(-c2ncncc2-c2ccccc2)c(O)c1 | 4.4 | -4.9 | -20.8 | -29.1 | -0.5 | -1.4
O=C(O)Cn1cc(/C=c2/sc3nc4ccccc4n3c2=O)c2ccccc21 | 0.2 | 59.1* | 19.1 | -12.2 | 8.2 | 5.4
Clc1cccc(Cl)c1COn1nnc2ccccc21 | -1.1 | 23.0 | -29.9 | -19.7 | 7.5 | 7.4
O=C(NCCC(=O)N1CCN(S(=O)(=O)c2ccccc2F)CC1)Nc1ccccc1 | 2.0 | 6.0 | -27.8 | -13.8 | 13.3 | 0.2
COc1cccc(-c2c(C(=O)N/N=C(\C)c3ccncc3)nnn2-c2nonc2N)c1 | 0.1 | 16.0 | -29.8 | -9.5 | -11.4 | 14.2
N#CC1=C(N)NC(SCc2ccc(F)cc2)=C(C#N)C12CCCCC2 | 5.2 | 65.8 | 40.9 | 27.0 | 53.6* | 28.8
COc1cc(/C=C2\CCCc3c2nc2ccccc2c3C(=O)O)cc(Br)c1O | 2.1 | 21.7 | -13.2 | 4.4 | 4.9 | -1.0
CC(c1ccc(Cl)cc1)N(CCN(C)C)c1ccccn1 (stereo not drawn) | / | / | / | / | -8.7 | 1.4
O=C(CNC(=O)c1ccccc1Br)N/N=C\c1cc([N+](=O)[O-])cc(Br)c1O | 1.2 | 52.7* | -0.2 | 0.5 | -22.6 | 8.9
COc1ccc(-c2cc3nc4ccccc4n3c(N)c2C#N)cc1 | -0.9 | 35.1 | -22.4 | -9.3 | 38.2 | 6.9
CCN(C(=O)Cn1cnc2cc([N+](=O)[O-])ccc2c1=O)C1CCS(=O)(=O)C1 (stereo not drawn) | -0.2 | 62.6* | -13.5 | -2.7 | 4.1 | 1.4
Fc1cc(F)c2nc(Nc3nc4cc5c(cc4s3)OCO5)sc2c1 | / | 13.2 | -9.1 | -8.1 | 61.0* | 2.7
C=CCn1c(-c2csc(-c3ccc(OC)c(OC)c3)n2)n[nH]c1=S | 1.8 | 31.9 | -9.4 | 72.2* | -15.7 | 0.2
COC(=O)[C@]12C[C@H](CC(=O)N3CCCCC3)C(=O)N(Cc3ccccc3)C1=C[C@H](C1CCCC1)O[C@@H]2C | / | / | / | / | -3.6 | 2.3
CCOC(=O)CN1C(=O)N(c2ccc(OC)cc2)[C@H]2CC3c4ccccc4C[C@]3(C)[C@@H](C(=O)N(C)C3CCCCC3)C[C@H]21 (stereo partly drawn) | / | / | / | / | -10.1 | 1.3
CNC(=O)c1[nH]cnc1C(=O)N[C@@H](Cc1ccccc1)C(=O)OCc1ccccc1 | 16.0 | 21.6 | -28.2 | -0.8 | 58.8* | 13.0
Nc1ncncc1-c1ccc([N+](=O)[O-])cc1 | -1.3 | 63.3* | 0.1 | -1.5 | -14.8 | 1.1
O=C(Nc1ccc(Cl)cn1)C1CCCN1S(=O)(=O)c1ccccc1 (stereo not drawn) | 0.9 | 69.5* | 19.3 | -18.6 | 6.8 | 3.5
CCOC(=O)C1CCCN(c2nc3c(C)cccn3c(=O)c2/C=C(\C#N)C(=O)NCc2ccco2)C1 (stereo not drawn) | 1.6 | 27.1 | -51.0 | -37.6 | 45.6 | 52.5*
SMILES | NTR1 agonist | OX1R antag-1 | OX1R antag-2 | CHO parental Ca | TAAR1 antagonist | TAAR1 agonist
Cc1ccccc1-c1cccc2[nH]c3c(c12)CCN1C(=O)[C@H]2[C@H](C)ON(C)[C@H]2C[C@@H]31 | / | / | / | / | 18.3 | 10.4
CC1CN(Cc2cc(=O)n3ccsc3n2)CC(C)O1 (stereo not drawn) | 3.1 | 8.1 | -6.8 | -17.8 | -11.1 | 40.1*
COc1ccc2cc(CCNS(=O)(=O)c3c(C)cc(C)cc3C)c(=O)[nH]c2c1 | 0.5 | 76.1* | 11.4 | -8.6 | -17.7 | -0.4
c1ccc(-c2nc(-n3nc4ccccc4n3)nc3ccccc23)cc1 | 15.1 | 17.1 | -32.0 | -16.9 | 65.1* | 4.7
Cc1cc(C(=O)N2CCCc3ccccc32)ccc1[N+](=O)[O-] | 2.2 | 23.5 | -24.2 | -9.5 | -14.1 | 2.4
O=C(O)CCc1ccc(S(=O)(=O)NCCc2ccccc2)cc1 | 1.7 | 4.4 | -11.0 | 0.9 | 23.7 | 37.5*
Cc1ccc(CNCc2cc(Cl)ccc2O)cc1 | -5.1 | 19.5 | -5.3 | -19.3 | 7.6 | 38.2*
N#Cc1ccccc1COC(=O)CCN=C1NS(=O)(=O)c2ccccc21 | 1.0 | 2.2 | -5.9 | -3.6 | 4.8 | 5.3
CCOc1ccc(NC(=O)CN(C)C(=O)c2cn(-c3ccc(C)cc3)nc2-c2cccc(OC)c2)cc1OCC | / | / | / | / | 64.4* | 8.6
O=C(Cn1nc(-c2ccccc2)ccc1=O)NCc1ccc2c(c1)OCO2 | -0.1 | 71.6* | 0.1 | -8.7 | -2.8 | 17.8
CCOC(=O)[C@]12CCC=C1N(Cc1ccc3c(c1)OCO3)C(=O)[C@H](CC(=O)NCc1cccc(C(F)(F)F)c1)C2 | / | / | / | / | -2.5 | 2.6
CCNC(=O)c1cc2c(=O)n3cccc(C)c3nc2n(Cc2ccc(C)cc2)c1=N | 7.2 | 52.1 | -28.5 | 5.7 | -6.4 | 16.1
COc1cc2c3nnc(-c4ccc(F)cc4)c-3cn(Cc3cccc(C)c3)c2cc1OC | 124.0* | 8.2 | -26.3 | -13.8 | 10.2 | 0.1
COc1ccc(-c2oc3ncn(CCN4CCOCC4)c(=N)c3c2-c2ccc(OC)cc2)cc1 | 1.0 | 38.2* | -15.9 | -16.4 | 8.2 | 2.8
CCn1c(/C=C/c2ccccc2[N+](=O)[O-])nc2ccccc2c1=O | -0.3 | 52.5* | -8.4 | -13.8 | -3.3 | 5.3
COC(=O)[C@]12C[C@H](CC(=O)NCc3cccc(C(F)(F)F)c3)C(=O)N(Cc3ccccc3)C1=C[C@H](C(C)(C)C)O[C@@H]2C | / | / | / | / | -15.4 | -2.0
COC(=O)c1cc2c(c3c4cc(C)ccc4n(S(=O)(=O)c4ccc(OC)cc4)c13)C(=O)N(Cc1ccccc1OC)C2 | / | / | / | / | -14.6 | -0.1
COc1ccc(NC(=O)Cn2c3ccccc3c3nc4n(c(=O)c32)CCS4)cc1 | -2.3 | 73.8* | 4.1 | -5.2 | -18.8 | 1.8

High-throughput results: PubChem, several laboratories
